How the values were obtained:
[1] = biological target: T1, Dual specificity mitogen-activated protein kinase kinase 4 (Homo sapiens, UniProt P45985); experiment: Inhibition of MAP2K4 in human HeLa cells lysate pre incubated for 15 mins followed by ATP acyl phosphate probe addition and measured after 10 mins by LC-MS/MS analysis; format: subcellular
[2] = biological target: Ribosomal protein S6 kinase alpha-1 (Homo sapiens, UniProt Q15418); experiment: Inhibition of RSK1 domain 2 K2 site in human HeLa cells lysate pre incubated for 15 mins followed by ADP acyl phosphate probe addition and measured after 10 mins by LC-MS/MS analysis; format: subcellular
[3] = biological target: Calcium/calmodulin-dependent protein kinase type II subunit gamma (Homo sapiens, UniProt Q13555); experiment: Inhibition of CAMK2g in human HeLa cells lysate pre incubated for 15 mins followed by ADP acyl phosphate probe addition and measured after 10 mins by LC-MS/MS analysis; format: subcellular
How it was run: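 KiNativ-type profiling in HeLa lysate (5 mg/mL total protein). Lysate preincubated 15 min with inhibitor at 50, 10, 2, 0.8 or 0 μM, then ATP or ADP acylphosphate probe added (5 μM final) for 10 min. Reaction stopped with urea and analysed by targeted MS, using up to four fragment ions per kinase peptide-probe conjugate. % inhibition calculated against untreated lysate. Duplicate reactions.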

[4] = biological target: Peripheral plasma membrane protein CASK (Homo sapiens, UniProt O14936); experiment: Inhibition of CASK in human HeLa cells lysate pre incubated for 15 mins followed by ADP acyl phosphate probe addition and measured after 10 mins by LC-MS/MS analysis; format: subcellular
How it was run: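 KiNativ profiling in HeLa lysate (5 mg/mL total protein). Lysate incubated 15 min with inhibitor at 50, 10, 2, 0.8 or 0 μM. ATP or ADP acylphosphate probe then added (5 μM final) and reacted 10 min. Reaction stopped with urea and analysed by targeted MS, using up to four fragment ions per kinase peptide-probe conjugate. % inhibition taken against untreated lysate. Run in duplicate.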

[5] = biological target: Dual specificity mitogen-activated protein kinase kinase 1 (Homo sapiens, UniProt Q02750); experiment: Inhibition of MAP2K1 in human HeLa cells lysate pre incubated for 15 mins followed by ADP acyl phosphate probe addition and measured after 10 mins by LC-MS/MS analysis; format: subcellular
[6] = biological target: T1, Dual specificity mitogen-activated protein kinase kinase 4; experiment: Inhibition of MAP2K4 in human HeLa cells lysate pre incubated for 15 mins followed by ADP acyl phosphate probe addition and measured after 10 mins by LC-MS/MS analysis; format: subcellular
[7] = biological target: Cyclin-dependent kinase 16 (Homo sapiens, UniProt Q00536); experiment: Inhibition of PCTAIRE1 in human HeLa cells lysate pre incubated for 15 mins followed by ADP acyl phosphate probe addition and measured after 10 mins by LC-MS/MS analysis; format: subcellular
[8] = biological target: Cyclin-dependent kinase 15 (Homo sapiens, UniProt Q96Q40); experiment: Inhibition of PFTAIRE2 in human HeLa cells lysate pre incubated for 15 mins followed by ADP acyl phosphate probe addition and measured after 10 mins by LC-MS/MS analysis; format: subcellular
Sequence of Cyclin-dependent kinase 15 (Q96Q40 whole entry): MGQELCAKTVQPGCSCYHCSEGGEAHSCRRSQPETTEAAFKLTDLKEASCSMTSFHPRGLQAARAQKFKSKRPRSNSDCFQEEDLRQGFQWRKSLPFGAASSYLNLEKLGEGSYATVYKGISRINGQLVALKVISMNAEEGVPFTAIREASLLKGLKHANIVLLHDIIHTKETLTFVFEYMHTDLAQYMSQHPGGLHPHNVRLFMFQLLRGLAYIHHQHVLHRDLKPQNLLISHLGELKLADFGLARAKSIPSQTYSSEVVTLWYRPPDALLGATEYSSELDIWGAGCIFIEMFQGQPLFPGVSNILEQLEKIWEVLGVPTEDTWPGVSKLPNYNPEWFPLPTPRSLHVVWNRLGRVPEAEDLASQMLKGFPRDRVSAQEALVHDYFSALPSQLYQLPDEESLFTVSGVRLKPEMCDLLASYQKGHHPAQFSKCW

[9] = Inhibition of SRPK1/2 in human HeLa cells lysate pre incubated for 15 mins followed by ADP acyl phosphate probe addition and measured after 10 mins by LC-MS/MS analysis; format: subcellular
[10] = biological target: Ribosomal protein S6 kinase alpha-3 (Homo sapiens, UniProt P51812); experiment: Inhibition of RSK2 domain 1 in human HeLa cells lysate at 50 uM pre incubated for 15 mins followed by ADP acyl phosphate probe addition and measured after 10 mins by LC-MS/MS analysis relative to control; format: subcellular; conditions: time 25.0 min
[11] = biological target: Serine/threonine-protein kinase 24 (Homo sapiens, UniProt Q9Y6E0); experiment: Inhibition of MST3 in human HeLa cells lysate at 50 uM pre incubated for 15 mins followed by ADP acyl phosphate probe addition and measured after 10 mins by LC-MS/MS analysis relative to control; format: subcellular; conditions: time 25.0 min
Sequence of Serine/threonine-protein kinase 24 (Q9Y6E0 whole entry, looked up): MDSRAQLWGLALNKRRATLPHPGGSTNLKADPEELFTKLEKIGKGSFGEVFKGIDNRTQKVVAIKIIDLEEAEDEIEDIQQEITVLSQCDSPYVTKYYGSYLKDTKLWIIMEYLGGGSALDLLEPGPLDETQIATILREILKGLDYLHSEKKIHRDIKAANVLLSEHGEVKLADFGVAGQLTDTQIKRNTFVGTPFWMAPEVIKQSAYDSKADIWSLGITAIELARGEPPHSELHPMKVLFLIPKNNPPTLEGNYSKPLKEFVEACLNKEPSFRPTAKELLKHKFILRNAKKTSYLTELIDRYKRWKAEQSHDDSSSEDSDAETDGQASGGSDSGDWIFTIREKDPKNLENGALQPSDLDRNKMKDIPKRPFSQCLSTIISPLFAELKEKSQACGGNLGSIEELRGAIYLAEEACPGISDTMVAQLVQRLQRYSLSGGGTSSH

[12] = biological target: DNA-dependent protein kinase catalytic subunit (Homo sapiens, UniProt P78527); experiment: Inhibition of PRKDC in human HeLa cells lysate at 10 uM pre incubated for 15 mins followed by ADP acyl phosphate probe addition and measured after 10 mins by LC-MS/MS analysis relative to control; format: subcellular; conditions: time 25.0 min
[13] = Inhibition of MAP3K2/MAP3K3 in human HeLa cells lysate at 10 uM pre incubated for 15 mins followed by ADP acyl phosphate probe addition and measured after 10 mins by LC-MS/MS analysis relative to control; conditions: 25 min, condition cancer
Activated CDC42 kinase 1 = Activated CDC42 kinase 1 (Homo sapiens, UniProt Q07912); experiment: Inhibition of ACK1 in human HeLa cells lysate at 2 uM pre incubated for 15 mins followed by ADP acyl phosphate probe addition and measured after 10 mins by LC-MS/MS analysis relative to control; format: subcellular; conditions: time 25.0 min
Sequence of Activated CDC42 kinase 1 (Q07912 whole entry, looked up, the tested form may be a part): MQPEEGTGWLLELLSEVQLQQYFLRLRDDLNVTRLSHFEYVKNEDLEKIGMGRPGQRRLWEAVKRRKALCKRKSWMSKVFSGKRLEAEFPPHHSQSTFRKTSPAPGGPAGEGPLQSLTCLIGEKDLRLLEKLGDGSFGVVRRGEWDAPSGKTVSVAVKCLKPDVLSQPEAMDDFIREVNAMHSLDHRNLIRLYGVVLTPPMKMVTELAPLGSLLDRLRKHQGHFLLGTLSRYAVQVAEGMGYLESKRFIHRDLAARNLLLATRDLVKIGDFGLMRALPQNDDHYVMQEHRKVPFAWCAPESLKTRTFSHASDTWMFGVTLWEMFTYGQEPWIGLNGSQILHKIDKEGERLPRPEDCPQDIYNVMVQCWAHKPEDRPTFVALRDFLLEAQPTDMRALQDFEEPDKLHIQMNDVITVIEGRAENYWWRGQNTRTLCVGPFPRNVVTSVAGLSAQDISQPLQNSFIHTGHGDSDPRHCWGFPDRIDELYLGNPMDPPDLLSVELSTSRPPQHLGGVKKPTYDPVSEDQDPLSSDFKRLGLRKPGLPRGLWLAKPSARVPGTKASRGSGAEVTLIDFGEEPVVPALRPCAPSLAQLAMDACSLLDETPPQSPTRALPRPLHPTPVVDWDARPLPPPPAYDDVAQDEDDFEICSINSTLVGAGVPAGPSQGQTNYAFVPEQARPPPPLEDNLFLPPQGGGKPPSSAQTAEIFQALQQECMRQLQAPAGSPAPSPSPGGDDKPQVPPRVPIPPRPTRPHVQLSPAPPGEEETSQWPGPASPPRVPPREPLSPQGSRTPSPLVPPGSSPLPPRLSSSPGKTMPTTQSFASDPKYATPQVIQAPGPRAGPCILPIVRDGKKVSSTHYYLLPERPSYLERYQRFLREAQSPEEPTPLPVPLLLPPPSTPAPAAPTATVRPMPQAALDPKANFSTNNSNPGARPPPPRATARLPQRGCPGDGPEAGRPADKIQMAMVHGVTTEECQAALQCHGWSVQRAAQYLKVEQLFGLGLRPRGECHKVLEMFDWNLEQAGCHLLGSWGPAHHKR
How it was run: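 HeLa cell lysates (5 mg/mL total protein) were preincubated with inhibitor at 0, 0.8, 2, 10 or 50 μM for 15 min. ATP or ADP acylphosphate probe was then added (5 μM final) for 10 min, and reactions were stopped with urea. Up to four fragment ions per kinase probe-peptide were quantified by targeted MS. % inhibition was taken relative to untreated lysate. Run in duplicate.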

[14] = Inhibition of MSK1/2 in human HeLa cells lysate at 2 uM pre incubated for 15 mins followed by ADP acyl phosphate probe addition and measured after 10 mins by LC-MS/MS analysis relative to control; conditions: 25 min, condition cancer
[15] = biological target: Phosphatidylinositol 4-phosphate 3-kinase C2 domain-containing subunit beta (Homo sapiens, UniProt O00750); experiment: Inhibition of PIK3C2B in human HeLa cells lysate at 10 uM pre incubated for 15 mins followed by ATP acyl phosphate probe addition and measured after 10 mins by LC-MS/MS analysis relative to control; format: subcellular; conditions: time 25.0 min
Sequence of Phosphatidylinositol 4-phosphate 3-kinase C2 domain-containing subunit beta (O00750 whole entry, the tested form may be a part): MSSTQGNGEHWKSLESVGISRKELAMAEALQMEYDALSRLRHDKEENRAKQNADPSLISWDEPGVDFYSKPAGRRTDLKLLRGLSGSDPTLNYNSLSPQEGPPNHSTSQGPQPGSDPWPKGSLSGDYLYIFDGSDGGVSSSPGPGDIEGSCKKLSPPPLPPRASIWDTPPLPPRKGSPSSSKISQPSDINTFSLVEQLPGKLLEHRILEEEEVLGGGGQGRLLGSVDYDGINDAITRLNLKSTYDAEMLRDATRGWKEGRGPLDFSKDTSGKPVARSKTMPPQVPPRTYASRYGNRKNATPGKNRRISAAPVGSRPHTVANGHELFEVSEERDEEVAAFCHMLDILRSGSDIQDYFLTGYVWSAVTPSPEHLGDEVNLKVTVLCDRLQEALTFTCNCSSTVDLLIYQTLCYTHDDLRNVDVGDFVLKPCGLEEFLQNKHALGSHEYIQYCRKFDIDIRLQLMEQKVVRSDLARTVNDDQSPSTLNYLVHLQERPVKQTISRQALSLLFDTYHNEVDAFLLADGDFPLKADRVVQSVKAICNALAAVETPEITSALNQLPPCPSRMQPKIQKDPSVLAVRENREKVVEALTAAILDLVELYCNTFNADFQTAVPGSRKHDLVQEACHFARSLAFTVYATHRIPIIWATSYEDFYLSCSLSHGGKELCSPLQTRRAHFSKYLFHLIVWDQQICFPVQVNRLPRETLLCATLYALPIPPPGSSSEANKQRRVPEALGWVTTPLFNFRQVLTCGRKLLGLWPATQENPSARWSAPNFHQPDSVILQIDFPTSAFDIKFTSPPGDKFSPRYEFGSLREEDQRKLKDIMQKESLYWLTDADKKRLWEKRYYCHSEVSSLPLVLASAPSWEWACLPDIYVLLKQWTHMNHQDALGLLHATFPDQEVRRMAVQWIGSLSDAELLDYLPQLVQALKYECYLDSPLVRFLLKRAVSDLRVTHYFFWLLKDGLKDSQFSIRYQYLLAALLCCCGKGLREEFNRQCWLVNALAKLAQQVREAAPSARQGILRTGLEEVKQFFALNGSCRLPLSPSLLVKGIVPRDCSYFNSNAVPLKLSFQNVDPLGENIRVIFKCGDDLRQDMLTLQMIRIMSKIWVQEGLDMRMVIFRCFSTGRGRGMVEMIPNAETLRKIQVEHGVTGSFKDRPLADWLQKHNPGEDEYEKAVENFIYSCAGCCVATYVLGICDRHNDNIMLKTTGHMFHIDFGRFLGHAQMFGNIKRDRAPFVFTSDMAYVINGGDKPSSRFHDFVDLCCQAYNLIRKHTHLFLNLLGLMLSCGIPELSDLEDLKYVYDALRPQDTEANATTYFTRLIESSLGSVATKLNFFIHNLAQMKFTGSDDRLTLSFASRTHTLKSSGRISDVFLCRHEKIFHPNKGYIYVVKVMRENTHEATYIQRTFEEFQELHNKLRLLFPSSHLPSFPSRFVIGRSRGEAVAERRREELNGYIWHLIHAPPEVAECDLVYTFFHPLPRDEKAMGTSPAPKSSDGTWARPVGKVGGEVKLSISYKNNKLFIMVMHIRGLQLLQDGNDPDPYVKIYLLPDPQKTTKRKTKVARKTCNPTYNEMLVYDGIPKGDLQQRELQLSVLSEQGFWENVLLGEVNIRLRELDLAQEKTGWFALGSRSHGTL

[16] = biological target: Cyclin-dependent kinase 11B (Homo sapiens, UniProt P21127); experiment: Inhibition of PITSLRE in human HeLa cells lysate at 10 uM pre incubated for 15 mins followed by ATP acyl phosphate probe addition and measured after 10 mins by LC-MS/MS analysis relative to control; format: subcellular; conditions: time 25.0 min
[17] = biological target: Serine/threonine-protein kinase WNK1 (Homo sapiens, UniProt Q9H4A3); experiment: Inhibition of Wnk1 in human HeLa cells lysate at 10 uM pre incubated for 15 mins followed by ATP acyl phosphate probe addition and measured after 10 mins by LC-MS/MS analysis relative to control; format: subcellular; conditions: time 25.0 min
[18] = biological target: Serine/threonine-protein kinase mTOR (Homo sapiens, UniProt P42345); experiment: Inhibition of FRAP in human HeLa cells lysate at 2 uM pre incubated for 15 mins followed by ATP acyl phosphate probe addition and measured after 10 mins by LC-MS/MS analysis relative to control; format: subcellular; conditions: time 25.0 min
[19] = biological target: Serine/threonine-protein kinase DCLK2 (Homo sapiens, UniProt Q8N568); experiment: Binding affinity to DCAMKL2 (unknown origin) assessed as dissociation constant by ATP-competition binding assay
Sequence of Serine/threonine-protein kinase DCLK2 (Q8N568 whole entry): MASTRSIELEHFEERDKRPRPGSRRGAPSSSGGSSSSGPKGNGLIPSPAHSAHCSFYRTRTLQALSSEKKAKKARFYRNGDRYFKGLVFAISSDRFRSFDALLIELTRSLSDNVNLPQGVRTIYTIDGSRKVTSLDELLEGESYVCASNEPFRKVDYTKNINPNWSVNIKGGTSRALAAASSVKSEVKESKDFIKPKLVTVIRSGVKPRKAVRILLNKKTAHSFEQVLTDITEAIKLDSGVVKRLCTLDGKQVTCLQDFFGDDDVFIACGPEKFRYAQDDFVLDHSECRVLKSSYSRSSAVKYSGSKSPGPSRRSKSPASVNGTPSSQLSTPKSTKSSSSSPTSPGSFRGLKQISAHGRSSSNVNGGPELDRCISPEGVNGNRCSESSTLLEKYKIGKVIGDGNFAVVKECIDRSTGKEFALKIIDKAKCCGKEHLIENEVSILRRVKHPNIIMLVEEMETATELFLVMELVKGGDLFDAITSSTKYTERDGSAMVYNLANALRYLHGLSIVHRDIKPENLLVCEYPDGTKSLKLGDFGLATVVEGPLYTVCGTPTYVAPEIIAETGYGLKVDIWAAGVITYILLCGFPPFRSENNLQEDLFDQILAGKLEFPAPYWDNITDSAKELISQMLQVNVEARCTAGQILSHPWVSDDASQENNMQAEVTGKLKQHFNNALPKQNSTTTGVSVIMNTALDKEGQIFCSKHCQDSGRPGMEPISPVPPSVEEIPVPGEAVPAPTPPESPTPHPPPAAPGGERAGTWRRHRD

[20] = Toxicity in C57Bl/6 mouse assessed as effect on alkaline phosphatase level at 50 mg/kg, ip for 14 days (reference value: 51 U/L); format: organism-based; conditions: in vivo, 336 h, time 14 day
[21] = Toxicity in C57Bl/6 mouse assessed as effect on sodium level at 50 mg/kg, ip for 14 days (reference value: 156 mM); format: organism-based; conditions: in vivo, 336 h, time 14 day

T1 sequence (P45985 whole entry, the tested form may be a part): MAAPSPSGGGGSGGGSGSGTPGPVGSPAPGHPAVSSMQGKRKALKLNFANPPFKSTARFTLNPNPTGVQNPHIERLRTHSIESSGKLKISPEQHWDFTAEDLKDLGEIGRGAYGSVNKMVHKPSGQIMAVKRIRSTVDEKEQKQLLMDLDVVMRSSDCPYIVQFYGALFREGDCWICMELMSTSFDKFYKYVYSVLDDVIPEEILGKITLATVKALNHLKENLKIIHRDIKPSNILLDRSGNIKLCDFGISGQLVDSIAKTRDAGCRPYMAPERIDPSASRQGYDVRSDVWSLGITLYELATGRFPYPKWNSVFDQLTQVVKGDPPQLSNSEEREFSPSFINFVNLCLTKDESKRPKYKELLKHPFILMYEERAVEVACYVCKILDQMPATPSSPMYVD

`CCOc1cc(N2CCC(O)CC2)ccc1Nc1ncc2c(n1)N(C)c1ccccc1C(=O)N2C` gave an IC50 [1] of over 50 µM, an IC50 [2] of 31 µM and an IC50 [3] of over 50 µM. It also gave an IC50 [4] of over 50 µM, an IC50 [5] of over 50 µM and an IC50 [6] of over 50 µM. The IC50 [7] was over 50 µM, the IC50 [8] was over 50 µM and the IC50 [9] was over 50 µM. It also gave an inhibition [10] of -4.3%, an inhibition [11] of -8.5% and an inhibition [12] of -4.8%. The inhibition at 10 µM [13] was -18.3%, the inhibition (Activated CDC42 kinase 1) was 24.4% and the inhibition at 2 µM [14] was 23.1%. The inhibition [15] was 6.5%, the inhibition [16] was 0.3% and the inhibition [17] was 6.9%. It also gave an inhibition [18] of 4.6%, a Kd [19] of 0.19 µM and an Activity [20] of 235 U/L. The Activity [21] was 143 mM.

From ChEMBL document CHEMBL5661979, “Pharmacological inhibition of BMK1 suppresses tumor growth through promyelocytic leukemia protein” (Cancer Cell, 2010)
